Drawing on PubChem BioAssay AID624315 (Broad Institute, 2012), this text covers IC50 and activity change, negative = inhibition for 73 compounds.

Values joined by “and” are separate entries in the source; they are usually repeats but may differ in a detail not shown here. Equal entries are not always repeated. Active and inactive are the calls of the source.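 Rule for the calls: active = compounds lowering cell ATP signal whose fitted IC50 is at or below twice the top valid tested dose; inconclusive = flat fit with 30 to 70% inhibition, or poor fit; inactive = the rest.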

In the first assay the test system is SK-MEL-5 melanoma viability, CellTiter-Glo ATP, 24 h. Nature of the assay: SK-MEL-5 parental cell viability reduction, dose response, orthogonal assay for MITF inhibitor project, CellTiter-Glo luminescence, dry powder samples, set 3 (AID 624315).
Settings: not given
A digest of the protocol: (§1)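 System: SK-MEL-5 human melanoma cells, parental non-reporter line; medium: phenol red-free medium; dosing: multiple compound concentrations delivered by pin transfer; incubation: 24 h treatment at 37 °C, 5 min RT before reading; detection: CellTiter-Glo luminescence measuring cellular ATP content; read-out basis: viability from ATP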
For `O=C(NC1=C(c2ccc(Oc3ccccc3)cc2)C(=O)c2ccccc2C1=O)c1ccccc1`, the IC50 is > 70 µM (inactive). Consider `CC(=O)NC1=C(c2ccc(Cl)cc2)C(=O)c2ccccc2C1=O`, for which the IC50 is 13.4 µM. The same measure, in the same setting: the result for `C=CCNC1=C(Cl)C(=O)c2ccccc2C1=O` reads 9.72 µM and 12.1 µM. As for `CN1CCN(C2=C(NC(=O)c3ccccc3)C(=O)c3ccccc3C2=O)CC1`, the IC50 was 9.27 µM.

As for `CC(=O)N(C)C1=C(N2CCN(C)CC2)C(=O)c2ccccc2C1=O`, the IC50 is 4.63 µM. In the case of `NC1=C(NC(=O)c2ccccc2)C(=O)c2ccccc2C1=O`, the IC50 was 19.8 µM. Regarding `O=C(NC1=C(Cl)C(=O)c2ccccc2C1=O)c1ccccc1`, the IC50 was 9.1 µM.

Regarding `CCN(CC)CCCNC1=C(Nc2ccccc2)C(=O)c2ccccc2C1=O`, the IC50 is 34 µM. For `CN1CCN(C2=C(NC(=O)c3ccc(Br)cc3)C(=O)c3ccccc3C2=O)CC1`, the IC50 was 6.69 µM.

For the compound `O=C(NC1=C(N2CCOCC2)C(=O)c2ccccc2C1=O)c1ccc(Br)cc1`, the IC50 was 32 µM. `CC(=O)N(C)C1=C(N2CCCCC2)C(=O)c2ccccc2C1=O`: the IC50 was 4.42 µM. Turning to `O=C(NC1=C(c2ccccc2)C(=O)c2ccccc2C1=O)c1ccc(Br)cc1`, the IC50 was > 70 µM (inactive). Same read-out and setting: in the case of `CN1CCN(C2=C(NS(=O)(=O)c3ccccc3)C(=O)c3ccccc3C2=O)CC1` it was 18.2 µM; in that of `C=CCNC1=C(NS(=O)(=O)c2ccc(Br)cc2)C(=O)c2ccccc2C1=O`, 29.9 µM; in that of `O=C1C(NS(=O)(=O)c2cccs2)=C(N2CCCCC2)C(=O)c2ccccc21`, > 70 µM (inactive). On the same count and under the same terms, the result for `COc1ccc(C(=O)NC2=C(c3ccc(OC)cc3)C(=O)c3ccccc3C2=O)cc1` reads 15.6 µM. Same read-out and setting: the result for `NC1=CC(=O)c2ccccc2C1=O` reads 12.4 µM; that for `O=C(NC1=C(N2CCSCC2)C(=O)c2ccccc2C1=O)c1ccccc1`, 29.9 µM. Take `C=C1C(=O)OC2C1CC/C(C)=C\CCC1(C)OC21` (stereo not drawn): the IC50 was > 47 µM (inactive). Regarding `C=CCNC1=C(N2CCSCC2)C(=O)c2ccccc2C1=O`, the half-maximal inhibitory concentration (IC50) was 10.9 µM. The same measure, in the same setting: in the case of `COc1ccc(C2=C(NC(=O)c3ccc(OC)cc3-c3cccc(OC)c3)C(=O)c3ccccc3C2=O)cc1` it was > 70 µM (inactive); in that of `CC(=O)N(C)C1=C(N2CCOCC2)C(=O)c2ccccc2C1=O`, 10.1 µM; in that of `Cc1ccc(C(=O)NC2=C(c3ccccc3)C(=O)c3ccccc3C2=O)o1`, 23.6 µM. On the same count and under the same terms, in the case of `C=CCNC1=C(N(C)C(C)=O)C(=O)c2ccccc2C1=O` it was 0.79 µM.

As to `CN1CCN(C2=C(Nc3ccccc3)C(=O)c3ccccc3C2=O)CC1`, the IC50 is 23.4 µM. As to `COC1=C(NS(=O)(=O)c2ccccc2)C(=O)c2ccccc2C1=O`, the IC50 is 21.7 µM.

Turning to `COc1ccc(C2=C(NC(=O)c3ccc(Cl)cc3)C(=O)c3ccccc3C2=O)cc1`, the concentration for half-maximal inhibition (IC50) was 34.6 µM.

`O=C1C(Nc2ccccc2)=C(N2CCCCC2)C(=O)c2ccccc21`: the IC50 was 18.1 µM. In the case of `C=CCNC1=C(N2CCCCC2)C(=O)c2ccccc2C1=O`, the IC50 is 5.3 µM. Regarding `C=CCNC1=C(NCCN(CC)CC)C(=O)c2ccccc2C1=O`, the IC50 was 14 µM. Turning to `COc1ccc(C2=C(NC(=O)c3cccc(OC)c3)C(=O)c3ccccc3C2=O)cc1`, the IC50 was 29 µM. `CCN(CC)CCCNC1=C(N(C)C(C)=O)C(=O)c2ccccc2C1=O`: the IC50 was 5.52 µM. With `COc1ccc(C2=C(NC(=O)c3ccccc3Cl)C(=O)c3ccccc3C2=O)cc1`, the IC50 is 17.6 µM. Same read-out and setting: the result for `O=C(NC1=C(c2ccc(OC(F)(F)F)cc2)C(=O)c2ccccc2C1=O)c1ccc(Br)cc1` reads > 70 µM (inactive); that for `O=C1C(Nc2ccccc2)=C(N2CCN(c3ccccc3)CC2)C(=O)c2ccccc21`, > 70 µM (inactive); that for `CCN1CCN(C2=C(NC(=O)c3ccc(Br)cc3)C(=O)c3ccccc3C2=O)CC1`, 8.82 µM. The same measure, in the same setting: the result for `COc1ccc(C2=C(NC(=O)c3ccc4ccccc4c3)C(=O)c3ccccc3C2=O)cc1` reads > 70 µM (inactive); that for `C=CCNC1=C(N2CCN(C)CC2)C(=O)c2ccccc2C1=O`, 25.3 µM; that for `C[C@@H](NC1=C(Nc2ccccc2)C(=O)c2ccccc2C1=O)c1ccccc1`, > 70 µM (inactive). Same read-out and setting: in the case of `CN1CCN(C2=C(NS(=O)(=O)c3ccc(Br)s3)C(=O)c3ccccc3C2=O)CC1` it was 30 µM; in that of `O=C1C(NS(=O)(=O)c2ccc(Br)cc2)=C(c2ccccc2)C(=O)c2ccccc21`, > 70 µM (inactive).

On to `O=C(NC1=C(c2ccccc2)C(=O)c2ccccc2C1=O)c1ccco1`, for which the half-maximal inhibitory concentration (IC50) is 25.7 µM.

Consider `CN1CCN(C2=C(NS(=O)(=O)c3cccs3)C(=O)c3ccccc3C2=O)CC1`, for which the IC50 was > 70 µM (inactive). Take `COc1ccc(C(=O)NC2=C(c3ccc(OC(F)(F)F)cc3)C(=O)c3ccccc3C2=O)cc1`: the IC50 is > 70 µM (inactive). Regarding `O=C1C(Nc2ccccc2)=C(N2CCOCC2)C(=O)c2ccccc21`, the IC50 is 27 µM.

As for `CC(=O)NC1=C(c2cccc(Cl)c2)C(=O)c2ccccc2C1=O`, the concentration for half-maximal inhibition (IC50) is 14 µM. The same measure, in the same setting: in the case of `CN1CCN(C2=C(NS(=O)(=O)c3ccc(Br)cc3)C(=O)c3ccccc3C2=O)CC1` it was > 70 µM (inactive). With `COc1cccc(C2=C(NC(=O)c3ccccc3)C(=O)c3ccccc3C2=O)c1`, the IC50 is 22.5 µM. In the case of `O=C(NC1=C(N2CCN(c3ccccc3)CC2)C(=O)c2ccccc2C1=O)c1ccccc1`, the IC50 was > 70 µM (inactive). Same read-out and setting: the result for `COc1ccc(C2=C(NC(=O)c3ccccc3OC)C(=O)c3ccccc3C2=O)cc1` reads > 70 µM (inactive). Regarding `COc1ccc(C2=C(NC(C)=O)C(=O)c3ccccc3C2=O)cc1`, the IC50 was 13.9 µM. Still for that read-out and setting: in the case of `CC(=O)NC1=C(c2ccccc2)C(=O)c2ccccc2C1=O` it was 18.3 µM; in that of `O=C(NC1=C(N2CCOCC2)C(=O)c2ccccc2C1=O)c1ccccc1`, 20.1 µM; in that of `O=C(NC1=C(c2ccccc2)C(=O)c2ccccc2C1=O)c1ccccc1`, 26.1 µM.

Regarding `COc1cccc(-c2cc(C(=O)NC3=C(Cl)C(=O)c4ccccc4C3=O)ccc2OC)c1`, the half-maximal inhibitory concentration (IC50) is 34 µM.

`C=CCNC1=C(N2CCN(CC)CC2)C(=O)c2ccccc2C1=O`: the IC50 was 17.9 µM. In the case of `C=CCNC1=C(NCCCN(CC)CC)C(=O)c2ccccc2C1=O`, the IC50 is 15.6 µM. `O=C1C(NS(=O)(=O)c2ccc(Br)s2)=C(N2CCSCC2)C(=O)c2ccccc21`: the IC50 was > 70 µM (inactive). On to `C=CCNC1=C(N2CCOCC2)C(=O)c2ccccc2C1=O`, for which the IC50 was 11 µM. The same measure, in the same setting: in the case of `CC1CCN(CC(CS(=O)(=O)c2ccc([N+](=O)[O-])cc2)N2CCC(C)CC2)CC1` (stereo not drawn) it was > 70 µM (inactive). On the same count and under the same terms, the result for `CCN1CCN(C2=C(N(C)C(C)=O)C(=O)c3ccccc3C2=O)CC1` reads 6.41 µM; that for `Cc1nc2ccccc2n1/N=C/c1ccc([N+](=O)[O-])s1`, 20.1 µM.

As for `CCN1CCN(C2=C(NC(=O)c3ccccc3)C(=O)c3ccccc3C2=O)CC1`, the IC50 was 8.63 µM. For the compound `O=C1C=C(Nc2ccccc2)C(=O)c2ccccc21`, the IC50 is 5.05 µM. In the case of `CCN1c2ccccc2NC2N=C(OC)C(c3ccccc3)C21` (stereo not drawn), the IC50 is 23.9 µM. On the same count and under the same terms, the result for `CCN1CCN(C2=C(Nc3ccccc3)C(=O)c3ccccc3C2=O)CC1` reads 28.1 µM; that for `O=C1C(Nc2ccccc2)=C(NS(=O)(=O)c2ccccc2[N+](=O)[O-])C(=O)c2ccccc21`, > 70 µM (inactive); that for `COc1ccc(C2=C(NC(=O)c3cccc(Cl)c3)C(=O)c3ccccc3C2=O)cc1`, 27.7 µM. Regarding `COc1ccc(S(=O)(=O)N(C(C)=O)c2ccc(OC(C)=O)c3ccccc23)cc1[N+](=O)[O-]`, the IC50 was 31.6 µM.

With `O=C1C(NS(=O)(=O)c2ccc(Br)cc2)=C(c2ccc(OC(F)(F)F)cc2)C(=O)c2ccccc21`, the IC50 is > 70 µM (inactive). Still for that read-out and setting: in the case of `CC(=O)NC1=C(c2ccc3c(c2)oc2ccccc23)C(=O)c2ccccc2C1=O` it was 25.3 µM. Turning to `O=C1C(NS(=O)(=O)c2ccc(Br)cc2)=C(N2CCOCC2)C(=O)c2ccccc21`, the IC50 was 35.4 µM.

Test system in another assay: not listed separately
The assay is described as above. The following applies: SK-MEL-5 melanoma viability, CellTiter-Glo ATP, 24 h; at 35 µM (top of the series). Put shortly: as §1
In the case of `C=CCNC1=C(NCC=C)C(=O)c2ccccc2C1=O`, the activity change, negative = inhibition is -5.12% (inactive).
